pIC50: −log10 of the molar value.
Tests used:
Bcl-2-related protein A1 [1] = target: T1, Bcl-2-related protein A1 (Homo sapiens, UniProt Q16548); assay: Inhibition of N-terminal FITC BH3 peptide binding to GST-tagged Bfl1 by time resolved-FRET assay
T1 sequence (Q16548 whole entry): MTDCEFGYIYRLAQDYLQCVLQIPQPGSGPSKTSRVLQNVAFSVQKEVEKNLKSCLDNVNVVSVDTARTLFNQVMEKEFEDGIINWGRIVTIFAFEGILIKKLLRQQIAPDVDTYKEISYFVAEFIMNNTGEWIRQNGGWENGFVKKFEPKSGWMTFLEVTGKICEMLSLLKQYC
Procedure, shortened: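 10-point 2-fold dilution series in 10% final DMSO, in duplicate wells. FITC-Bid (5.6 nM) plus Tb-antibody (2.5 nM) was then added and incubated 4 h at room temperature. TR-FRET read at ex 340 nm, signal taken as the 520/490 nm emission ratio.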

Bcl-2-related protein A1 [2] = target: T1, Bcl-2-related protein A1; assay: Inhibition of N-terminal FITC BH3 peptide binding to GST-tagged Bfl1 by fluorescence polarization assay
Procedure, shortened: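 Then FITC-Bid BH3 peptide (5.6 nM working solution) was added and incubated 4 h at room temperature. Ten concentrations in 10% DMSO. Fluorescence polarization read at ex 485/em 530 nm. IC50 from sigmoidal dose-response non-linear regression.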

| pIC50 (Bcl-2-related protein A1 [1]) | pIC50 (Bcl-2-related protein A1 [2]) | SMILES |
| --- | --- | --- |
| 6.40 | 6.52 | O=C1C(Cl)=C(N2CCN(CCOCCO)CC2)C(=O)N1c1ccc(Cl)c(Cl)c1 |
| 6.16 | 6.60 | O=C1C(Cl)=C(N2CCN(C/C=C/c3ccccc3)CC2)C(=O)N1c1ccc(Cl)c(Cl)c1 |
| 6.35 | 6.10 | O=C1C(Cl)=C(N2CCOCC2)C(=O)N1c1ccc(Cl)c(Cl)c1 |
| 5.30 | 5.92 | COc1cccc(N2CCN(C3=C(Cl)C(=O)N(c4ccc(Cl)c(Cl)c4)C3=O)CC2)c1 |
| 5.08 | < 5.00 | COc1ccc(N2CCN(C3=C(Cl)C(=O)N(c4ccc(Cl)c(Cl)c4)C3=O)CC2)cc1 |
| < 5.00 | < 5.00 | CN1CCN(C2CC(=O)N(c3ccc(Cl)c(Cl)c3)C2=O)CC1 (configuration not stated) |
| 5.92 | 5.68 | CN1CCN(C2=C(Cl)C(=O)N(c3cccc(Cl)c3)C2=O)CC1 |
| 6.21 | 6.62 | O=C1C(Cl)=C(N2CCN(CCO)CC2)C(=O)N1c1ccc(Cl)c(Cl)c1 |
| 4.45 | 4.54 | CN1CCN(C2=C(Cl)C(=O)N(c3ccncc3Cl)C2=O)CC1 |
| < 4.30 | < 4.30 | O=C1C(Cl)=C(NCCO)C(=O)N1c1ccc(Cl)c(Cl)c1 |
| 6.10 | 6.22 | C[C@@H]1CN(C2=C(Cl)C(=O)N(c3ccc(Cl)c(Cl)c3)C2=O)CCN1 |
| 5.68 | – | O=C1C(Cl)=C(N2CCN(Cc3ccc4c(c3)OCO4)CC2)C(=O)N1c1ccc(Cl)c(Cl)c1 |
| 5.96 | 5.66 | C[C@H]1CN(C2=C(Cl)C(=O)N(c3ccc(Cl)c(Cl)c3)C2=O)CCN1 |
| 5.39 | 5.31 | O=C1C(Cl)=C(N2CCN(c3ccccc3)CC2)C(=O)N1c1ccc(Cl)c(Cl)c1 |
| 5.72 | 5.62 | CN1CCN(C2=C(Cl)C(=O)N(c3cc(Cl)cc(Cl)c3)C2=O)CC1 |
| 6.00 | 5.48 | CN1CCN(C2=C(Cl)C(=O)N(c3ccccc3Cl)C2=O)CC1 |

| pIC50 (Bcl-2-related protein A1 [1]) | pIC50 (Bcl-2-related protein A1 [2]) | SMILES |
| --- | --- | --- |
| 5.89 | 5.62 | O=C1C(Cl)=C(N2CCN(Cc3ccccc3)CC2)C(=O)N1c1ccc(Cl)c(Cl)c1 |
| 5.70 | – | CC1C(=O)NCCN1C1=C(Cl)C(=O)N(c2ccc(Cl)c(Cl)c2)C1=O (configuration not stated) |
| 5.59 | – | CN1CCN(C2=C(Cl)C(=O)N(c3cccc(Cl)c3Cl)C2=O)CC1 |
| < 5.00 | < 5.00 | CN1CCN(C2=CC(=O)N(c3ccc(Cl)cc3)C2=O)CC1 |
| 5.85 | – | CN1CCN(C2=C(Cl)C(=O)N(c3ccc(Cl)cc3Cl)C2=O)CC1 |
| 5.41 | 5.17 | CN1CCN(C2=C(Cl)C(=O)N(c3cccc([N+](=O)[O-])c3)C2=O)CC1 |
| 6.10 | 6.22 | CN1CCN(C2=C(Cl)C(=O)N(c3ccc(Cl)c(Cl)c3)C2=O)CC1 |
| 4.97 | 4.90 | Cc1cccc(N2C(=O)C(Cl)=C(N3CCN(C)CC3)C2=O)c1 |
| < 4.30 | < 4.30 | O=C1C(Cl)=C(N2CCCC2)C(=O)N1c1ccc(Cl)c(Cl)c1 |
| 5.08 | < 5.00 | Cc1cccc(N2CCN(C3=C(Cl)C(=O)N(c4ccc(Cl)c(Cl)c4)C3=O)CC2)c1 |
| < 4.30 | < 4.30 | O=C1C(Cl)=C(N2CCCCC2)C(=O)N1c1ccc(Cl)c(Cl)c1 |
| < 5.00 | < 5.00 | O=C1C(Cl)=C(N2CCN(c3cccc(C(F)(F)F)c3)CC2)C(=O)N1c1ccc(Cl)c(Cl)c1 |
| 6.00 | 5.77 | CCN1CCN(C2=C(Cl)C(=O)N(c3ccc(Cl)c(Cl)c3)C2=O)CC1 |
| < 4.30 | < 4.30 | O=C1C(Cl)=C(NCc2ccccc2)C(=O)N1c1ccc(Cl)c(Cl)c1 |
| 5.21 | 5.02 | COc1ccccc1N1CCN(C2=C(Cl)C(=O)N(c3ccc(Cl)c(Cl)c3)C2=O)CC1 |
| 5.48 | 4.98 | CCCCN1CCN(C2=C(Cl)C(=O)N(c3ccc(Cl)c(Cl)c3)C2=O)CC1 |

| SMILES | pIC50 (Bcl-2-related protein A1 [1]) | pIC50 (Bcl-2-related protein A1 [2]) |
| --- | --- | --- |
| CN(C)C1=C(Cl)C(=O)N(c2ccc(Cl)c(Cl)c2)C1=O | 6.40 | 6.52 |

— ChEMBL document CHEMBL1268986, “Inhibition of Bfl-1 with N-aryl maleimides” (Bioorg Med Chem Lett, 2010)
